Screens from PubChem BioAssay.
This is a sample that favours compounds with a hit; in the whole collection about 2.4% have one here.
S1P4 antagonist – antagonists of human S1P4 receptor | O95977 | S1P4-expressing cells, antagonist mode, reporter read-out | inhibition, % at 4.98 µM | actives 0.26% (n = 220,000); in the data active means inhibition above about 29%;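 further: 0% = wells stimulated with agonist and 100% = vehicle wells without agonist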
Target sequence (O95977 whole entry, looked up): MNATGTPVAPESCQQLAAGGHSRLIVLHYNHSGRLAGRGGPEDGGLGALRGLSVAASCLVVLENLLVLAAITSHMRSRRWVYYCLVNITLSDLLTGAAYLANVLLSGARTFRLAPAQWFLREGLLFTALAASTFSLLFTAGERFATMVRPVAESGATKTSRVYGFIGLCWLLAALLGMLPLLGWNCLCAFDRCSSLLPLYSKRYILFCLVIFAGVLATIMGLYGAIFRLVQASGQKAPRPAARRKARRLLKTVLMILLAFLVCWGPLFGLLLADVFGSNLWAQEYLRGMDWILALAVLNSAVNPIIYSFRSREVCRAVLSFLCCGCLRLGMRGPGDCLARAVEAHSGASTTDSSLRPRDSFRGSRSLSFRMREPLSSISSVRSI
NPY Y2 blocker – NPY-Y2 (human) receptor antagonism. inhibition, % at 2.7 µM. actives 0.99% (n = 140,000). P49146. NPY-Y2 expressing cells, antagonist mode;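 further: 0% = vehicle with agonist challenge and 100% = reference antagonist with challenge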
NPY-Y1 antag – antagonists of human neuropeptide Y receptor Y1. HEK293-CNG Y1 cells, membrane potential fluorescence; NPY at EC95, then isoproterenol. inhibition, % at 3.6 µM. actives 1% (n = 200,000). AID 1040;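 active means inhibition above the campaign mean inhibition of all tested compounds plus 3 SD, cut at about 20% in these data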;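 further: 0% = DMSO wells given NPY plus isoproterenol and 100% = isoproterenol alone without NPY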
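Material: HEK293 Y1/CNG channel cell line; also added: NPY (25 nM), isoproterenol (1 µM), Ro 20-1724 (25 µM); doses: one concentration, 3.6 µM, in 0.4% DMSO; schedule: compound incubation 1 h at room temperature, readout 45 min post-stimulation; technique: membrane potential fluorescence; measure: fluorescence ratio normalized to % inhibition between controls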
NPY1 pot ag – human NPY-Y1 potentiation or agonism, primary screen | P25929 | NPY-Y1 expressing cells, potentiator/agonist activation | activation, % at 3.6 µM | actives 0.37% (n = 220,000); in the data active means activation above about 33%, passing the limit was not always enough;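 further: cells stimulated with NPY at EC10 then isoproterenol at EC100; 0% = low agonist plus stimulus and 100% = saturating agonist plus stimulus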
S1P4 agonist – activates the human S1P4 receptor; S1P4-expressing cell line, agonist reporter assay; actives 0.35% (n = 220,000); activation, % at 4.98 µM; AID 1509; in the data active means activation above about 11%;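 further: 0% = DMSO vehicle and 100% = reference agonist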
NPY2 pot ag – potentiates or activates human NPY-Y2 receptor; P49146; cells expressing NPY-Y2, potentiator/agonist read-out; activation, % at 3.6 µM; actives 0.45% (n = 220,000); in the data active means activation above about 27%;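 further: cells stimulated with NPY near EC25 plus isoproterenol at EC100; 0% = vehicle plus submaximal agonist and 100% = vehicle plus saturating agonist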
NPY1 antag conf – human NPY-Y1 antagonism, confirmation; shares compounds with NPY-Y1 antag; HEK293-CNG NPY-Y1, membrane potential fluorescence, cAMP; NPY challenge against isoproterenol-raised cAMP; inhibition, % at 3.6 µM; actives 21% (n = 1,200); in the data active means inhibition above about 20%;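 further: 0% = vehicle with agonist plus stimulus and 100% = stimulus alone without agonist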
NPY-Y2 antag ct – human NPY-Y2 antagonism in NPY-Y1 counter-screen; inhibition, % at 3.6 µM; actives 28% (n = 1,200); shares compounds with NPY-Y1 antag; HEK293 NPY-Y2 CNG membrane potential fluorescence; cells given NPY, then isoproterenol;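 further: 0% = DMSO with agonist challenge and 100% = reference antagonist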
Starred values were filed as active, the others as inactive; / = no result shown. Unless noted, no stated cut-off is given here; in the data, active means inhibition above about 17%; inactive means the rest.

SMILES	S1P4 antagonist	NPY Y2 blocker	NPY-Y1 antag	NPY1 pot ag	S1P4 agonist	NPY2 pot ag	NPY1 antag conf	NPY-Y2 antag ct
COC(=O)Nc1ccc(S(=O)(=O)NCc2ccccn2)cc1	-10.5	/	41.3*	6.3	-0.1	7.6	4.9	0.4
COc1ccc(-c2nc(NC(=O)CCNC(=O)c3ccco3)sc2C)cc1	-12.1	/	-0.2	12.1	1.4	-3.2	/	/
CCOC(=O)c1cnc(COc2ccc(OC)cc2)[nH]c1=O	1.4	/	/	7.4	1.1	0.9	/	/
CC(C)CC1(C)NC(=O)N(CC(=O)Nc2cccc(S(=O)(=O)N(C)c3ccccc3)c2)C1=O (centres undefined)	-5.4	/	50.7*	-51.9	2.5	-20.1	45.9*	50.5*
COC(=O)c1[nH]c2ccc(C)cc2c1NC(=O)CCN1CCN(C2CCCCC2)CC1	8.1	1.5	-3.2	-9.0	0.1	-4.0	/	/
Cc1cc(C(=O)N2CCc3c([nH]c4ccccc34)C2c2cccc(Cl)c2)nn1C (centres undefined)	17.9	/	36.3*	-17.9	1.1	-18.8	19.5	61.5*
Cc1ccc([N+](=O)[O-])c(C(=O)N/N=C/c2cccs2)c1	0.4	/	/	-32.0	-0.9	-14.9	/	/
CC(=O)Nc1ccccc1-c1nc2ccccc2nc1OCC(=O)c1ccc2ccccc2c1	8.6	12.9	20.7*	-17.1	-1.2	-0.3	15.1	7.9
COc1cccc2cc(C(=O)NNC(=O)c3ccc(Br)cc3)c(=O)oc12	-1.1	/	-1.3	8.2	0.8	-3.8	/	/
Cc1ccccc1NC(=O)c1sc2nc3c(c(-c4ccco4)c2c1N)CCCC3	0.0	1.6	23.5*	-8.2	2.8	-0.8	2.4	3.9
CC(C)(C)c1ccc(-c2nnc(N)o2)cc1	2.4	/	/	16.6	-0.5	6.4	/	/
c1ccc(COc2ccccc2CNC2CCCC2)cc1	-12.7	/	31.8*	-14.1	-0.1	0.1	4.4	5.3
Brc1ccc(C2=Nn3c(nnc3-c3n[nH]c4c3CCC4)SC2)cc1	-19.0	15.3	21.9*	-49.8	1.7	-39.9	14.0	20.5*
Cc1ccc(CSc2ncccc2C(=O)O)cc1	-0.6	12.3	22.9*	-21.3	-0.5	-14.6	10.9	5.8
Cc1ccccc1N/C(SCc1ccc(Cl)cc1)=C(/C#N)C(=O)NCc1ccco1	1.9	12.2	34.0*	-10.5	2.1	-38.9	11.6	8.2
C/C=C(/C)C(=O)OC1c2c(ccc3ccc(=O)oc23)OC(C)(C)C1OC(=O)/C(C)=C\C (centres undefined)	-8.1	/	21.9*	-12.9	-1.2	-34.8	11.9	31.3*
COc1ccc(CNS(=O)(=O)c2ccc(OC)cc2)cc1	-31.1	5.6	5.6	-18.2	-1.4	-11.9	/	/
COc1ccccc1NCC(=O)NNCC(=O)Nc1ccc(F)c(Cl)c1	-5.8	/	5.5	-0.5	0.2	12.2	/	/
COc1cc2cc(C)nc(Cc3cccc4ccccc34)c2cc1OC	-10.0	16.0	26.7*	-35.2	-1.8	-38.6	8.7	13.0
COc1ccc(NC(=O)CCSc2ccc(C)cc2)cc1S(=O)(=O)Nc1ccccc1Cl	-4.5	1.1	25.4*	3.5	-1.2	-22.6	-2.4	0.2
Clc1ccc(-c2nn3c(C4COc5ccccc5O4)nnc3s2)cc1 (centres undefined)	-12.8	11.0	24.9*	-11.7	1.7	2.3	14.6	12.6
Cc1ccc(Cn2nc(-c3ccccc3)nc2-c2ccccc2)cc1	-20.5	14.2	25.0*	-13.4	-1.0	-30.4	12.8	10.9
O=C(O)Cc1sc(Nc2ccc(F)cc2)nc1-c1cccs1	-13.7	/	-5.9	-20.4	0.6	8.6	/	/
Cc1cccc(/C(N)=N/OC(=O)COc2ccc(Cl)c(C)c2)c1	-7.6	10.8	-2.8	0.9	0.8	16.4	/	/
Cc1cc(C)n(C(=O)C2CCCN2S(=O)(=O)c2ccc(Cl)cc2)n1 (centres undefined)	0.8	-1.0	24.8*	12.6	0.9	-10.7	-0.9	0.7
